# Compound activity (PubChem BioAssay)
# Pf Dd2 inh: P. falciparum Dd2 growth inhibitors, primary screen, SYBR Green fluorescence, single dose replicates. 72 h; active compounds read low. activity change, % at 10 µM. hit rate 2.3% among 94,000; in the data active means activity change below about -80%; inconclusive means no clear call, values can overlap the other calls
# T cruzi growth-1: T. cruzi intracellular proliferation inhibitors, primary screen, cell-based, beta-gal Tulahuen parasites, NIH3T3 host, luminescence | T. cruzi beta-gal in NIH3T3, GalScreen luminescence, 90 h | inhibition, % at 8.34 µM | hit rate 5.9% among 77,000 | AID 624255, 2012;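 active means mean inhibition above about 93%, with at least 55% of replicates each passing it, limit read from the data, passing the limit was not always enough; inconclusive means only one of those two conditions holds; inactive means neither condition holds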
# IDH1 mut inh: inhibitors of IDH1 R132H reductase, primary screen, biochemical, plate reader, single point. diaphorase/resazurin fluorescence, 60 min. inhibition, % at 10 µM. hit rate 0.18% among 70,000. Isocitrate dehydrogenase [NADP] cytoplasmic (Homo sapiens), O75874; in the data active means inhibition above about 34%; inconclusive means no clear call, values can overlap the other calls; inactive means below about 11%
# KDM4C inh: inhibitors of GASC-1 (KDM4C) histone demethylase, primary screen, biochemical, single concentration HTS; Lysine-specific demethylase 4C (Homo sapiens), Q9H3R0; GST-KDM4C 2-372, H3K9me3 peptide, LANCE TR-FRET; inhibition, % at 12.5 µM; hit rate 0.15% among 96,000; AID 720574, 2013;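 active means mean replicate inhibition above about 25%, with at least 55% of replicates also reaching it, limit read from the data, passing the limit was not always enough; inconclusive means only one of those two conditions met; inactive means neither condition met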
# Target sequence (Q9H3R0 2-372 limits assumed): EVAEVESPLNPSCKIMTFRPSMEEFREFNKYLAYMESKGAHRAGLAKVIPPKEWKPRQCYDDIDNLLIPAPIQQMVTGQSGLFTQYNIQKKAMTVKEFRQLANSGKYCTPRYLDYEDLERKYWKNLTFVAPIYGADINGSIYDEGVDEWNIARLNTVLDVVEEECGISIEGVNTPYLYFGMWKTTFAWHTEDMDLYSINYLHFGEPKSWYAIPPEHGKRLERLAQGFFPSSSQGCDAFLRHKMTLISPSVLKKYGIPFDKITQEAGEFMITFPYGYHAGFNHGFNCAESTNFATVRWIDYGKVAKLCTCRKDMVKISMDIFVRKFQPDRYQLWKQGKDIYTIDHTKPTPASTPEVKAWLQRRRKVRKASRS
#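 System: N-terminal GST-fused human GASC-1 (KDM4C) fragment, residues 2-372; amount: enzyme final amount 10 nM; incubation: reaction 30 min RT, detection step 1 h RT; medium: HEPES buffer, pH 7.5, plus ascorbate; technique: LANCE TR-FRET, Eu antibody, ULight-streptavidin, EDTA, ex 340 nm, em 618/671 nm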
# T cruzi growth-2: T. cruzi intracellular proliferation inhibitors, confirmation, cell-based, NIH3T3 host, beta-gal parasite, luminescence, cherry-pick | shares compounds with T cruzi growth-1 | T. cruzi beta-gal in NIH3T3, GalScreen luminescence, 90 h | inhibition, % at 8.35 µM | hit rate 72% among 5,600;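 active means mean replicate inhibition above about 95% and at least 55% of replicates individually reaching it, limit read from the data; inconclusive means only one of the two criteria is met; inactive means neither criterion is met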
# T cruzi growth-3: inhibitors of intracellular T. cruzi replication, confirmation, NIH3T3 host cells, beta-gal parasites, cherry-pick, set 2; shares compounds with T cruzi growth-1; T. cruzi beta-gal in NIH3T3, GalScreen luminescence, 90 h; hit rate 21% among 5,600; inhibition, % at 2.09 µM;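 active means mean inhibition above about 95%, with at least 55% of replicates also reaching it, limit read from the data; inconclusive means meets just one of the two conditions; inactive means meets neither condition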
# NIH3T3 tox: cytotoxicity in mouse NIH/3T3 fibroblasts, confirmation, cytotoxicity control for T. cruzi proliferation inhibitor project, cell-based, cherry-pick, single point. shares compounds with T cruzi growth-1. NIH/3T3 viability, CellTiter-Glo ATP luminescence, 90 h. cytotoxicity (signal decrease), % at 8.35 µM. hit rate 14% among 5,600;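 active means mean signal decrease across replicates above about 35% based on untreated-well scatter, with enough replicates individually passing, limit read from the data; inconclusive means no rule stated though some were filed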
# 3T3 cytotox 2: NIH/3T3 fibroblast cytotoxicity, confirmation, cytotoxicity control, cell-based, cherry-pick, single point, set 2; NIH/3T3 viability, CellTiter-Glo ATP luminescence, 90 h; shares compounds with T cruzi growth-1; hit rate 56% among 5,600; inhibition, % at 24.9 µM;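 active means mean loss of cell viability signal at or above a set limit, and enough replicates individually reaching it; inconclusive means meets only the mean limit or only the replicate share; inactive means meets neither condition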
# A number is an active result; n = inactive; u = inconclusive; x = not tested or not shown; + = active, no number. Shown are actives, neighbours in structure and some others; about 5.8% of the full set was active somewhere.
SMILES,Pf Dd2 inh,T cruzi growth-1,IDH1 mut inh,KDM4C inh,T cruzi growth-2,T cruzi growth-3,NIH3T3 tox,3T3 cytotox 2
CS(=O)(=O)N(CC(=O)Nc1ccc(F)c(F)c1)c1ccc(Cl)c(C(F)(F)F)c1,x,x,n,x,x,x,x,x
CN1[C@@H]2c3ccc(C4=CCCCC4)c(=O)n3C[C@@H]2[C@@H](CO)[C@@H]1C(=O)NCc1ccccc1,n,103,x,n,96,n,n,n
Cc1cc(=O)[nH]c(SC(C)C(=O)Nc2cccc(Cl)c2)n1 (stereo unspecified),x,x,n,x,x,x,x,x
C=CCn1c2ccccc2n2nc(CCC(=O)O)c(=O)nc12,x,x,n,x,x,x,x,x
NC(=O)CSCC(=O)Nc1ccc(Br)cc1,x,x,n,x,x,x,x,x
C[C@@H]1CCCCO[C@H](CN(C)S(=O)(=O)c2ccc(Cl)cc2)[C@@H](C)CN([C@@H](C)CO)C(=O)c2cc(N(C)C)ccc2O1,n,100,n,n,111,n,n,n
C[C@H]1CN([C@@H](C)CO)C(=O)c2ccccc2-c2ccccc2CO[C@H]1CN(C)Cc1ccc(O)cc1,n,n,n,n,x,x,x,x
C[C@@H]1CCCCO[C@H](CN(C)CC2CCCCC2)[C@@H](C)CN([C@H](C)CO)C(=O)c2cc(NC(=O)Nc3ccc(C(F)(F)F)cc3)ccc2O1,n,n,n,n,x,x,x,x
C[C@H](CO)N1C[C@H](C)[C@H](CN(C)S(=O)(=O)c2ccccc2)Oc2c(NC(=O)Nc3cccc4ccccc34)cccc2C1=O,n,x,n,n,x,x,x,x
COc1ccc(S(=O)(=O)N2C[C@H](O)COC[C@H]3O[C@@H](CC(=O)N[C@H]4CCN(Cc5ccccc5)C4)CC[C@@H]32)cc1,x,u,x,n,n,n,n,n
CNC[C@@H]1Oc2cc(C#Cc3ccccn3)ccc2S(=O)(=O)N([C@@H](C)CO)C[C@H]1C,n,105,n,n,107,n,n,n
COCC(=O)N1CC[C@@H]2[C@H]1c1cc(-c3ccc(F)cc3)ccc1N(C)[C@@H]2CO,n,n,x,n,x,x,x,x
O=C(CSc1n[nH]c(-c2ccccc2)n1)Nc1cccc(C(F)(F)F)c1,x,x,n,x,x,x,x,x
O=C(c1ccc(F)cc1)N1CCCCN2[C@H](CO)[C@@H](c3ccc(C#CC4(O)CCCC4)cc3)[C@H]2C1,n,100.1,x,n,n,n,n,n
C[C@H]1CN([C@@H](C)CO)C(=O)Cc2cc(NC(=O)CCCN(C)C)ccc2O[C@@H]1CN(C)C(=O)Nc1ccc2c(c1)OCO2,n,u,n,n,n,n,n,n
C[C@@H](NC(=O)C[C@H]1CC[C@H]2[C@@H](COC[C@H](O)CN2C(=O)Nc2cccc(Cl)c2)O1)c1ccccc1,n,109.6,x,n,105.0,n,n,46.4
Cn1cnc(S(=O)(=O)N2CC[C@@H]3[C@H]2c2cc(-c4ccccc4)ccc2N[C@@H]3CO)c1,n,u,x,n,110.5,u,n,n
C[C@H](CO)N1C[C@H](C)[C@H](CN(C)Cc2ccncc2)Oc2ccc(NC(=O)Nc3ccc4c(c3)OCO4)cc2C1=O,n,117,n,n,n,n,n,34
O=C(Nc1ccc(C(F)(F)F)cc1)Nc1ccc2c(c1)[C@H]1C[C@@H](CC(=O)N3CCc4ccccc4C3)O[C@@H](CO)[C@H]1O2,n,n,n,n,x,x,x,x
O=C(C[C@H]1CC[C@@H]2[C@H](COC[C@@H](O)CN2C(=O)Nc2ccc(Cl)c(Cl)c2)O1)NCc1ccncc1,n,111,x,n,n,n,n,n
CS(=O)(=O)N1[C@H](C#N)[C@H](c2ccccc2-c2ccccc2)[C@@H]1CO,n,x,x,n,x,x,x,x
C[C@@H]1CN([C@@H](C)CO)S(=O)(=O)c2ccc(C#Cc3ccccc3F)cc2O[C@@H]1CN(C)C(=O)c1ccc2c(c1)OCO2,n,x,n,n,x,x,x,x
C[C@@H]1CN([C@H](C)CO)C(=O)c2cc(NS(=O)(=O)c3ccc(Cl)cc3)ccc2O[C@@H](C)CCCCO[C@H]1CN(C)S(=O)(=O)c1ccc(F)cc1,n,103,n,n,100,110,n,n
COc1ccc(C#Cc2ccc3c(c2)O[C@H](CN(C)C(=O)NC2CCCCC2)[C@@H](C)CN([C@@H](C)CO)S3(=O)=O)cc1,n,u,n,n,109,107,n,64
Cc1ccc(S(=O)(=O)Nc2ccc3c(c2)C(=O)N([C@H](C)CO)C[C@@H](C)[C@H](CN(C)Cc2ccccc2)OCCCC[C@@H](C)O3)cc1,n,93.3,x,n,109.1,n,n,85.8
SMILES,Pf Dd2 inh,T cruzi growth-1,IDH1 mut inh,KDM4C inh,T cruzi growth-2,T cruzi growth-3,NIH3T3 tox,3T3 cytotox 2
C[C@H](CO)N1C[C@H](C)[C@@H](CN(C)C(=O)Nc2ccccc2C(F)(F)F)OCc2ccccc2-c2c(n(C)c3ccccc23)C1=O,n,x,x,x,x,x,x,x
O=C(C[C@H]1CC[C@H]2[C@@H](COC[C@@H](O)CN2S(=O)(=O)c2ccc(Cl)cc2)O1)N[C@@H]1CCN(Cc2ccccc2)C1,n,96.1,x,n,u,n,n,n
C[C@@H]1CN([C@@H](C)CO)S(=O)(=O)c2ccc(-c3ccccc3)cc2O[C@@H]1CN(C)Cc1cccc(F)c1,n,123.1,x,n,n,112.1,n,107.1
COc1cccc(-c2ccc3c(c2)[C@@H]2[C@@H](CCN2S(=O)(=O)c2cn(C)cn2)[C@H](CO)N3)c1,-82,n,x,n,x,x,x,x
C[C@H](CO)N1C[C@H](C)[C@H](CN(C)Cc2ccc(Oc3ccccc3)cc2)Oc2ccc(NC(=O)Nc3cccc4ccccc34)cc2C1=O,n,123,x,n,104,100,n,37
CC=Cc1ccc2n(c1=O)C[C@H]1[C@H](CO)[C@@H](C(=O)NCC(F)(F)F)N(C(=O)c3cccnc3)[C@@H]21 (mixture of isomers),x,+,x,n,n,n,n,n
C[C@@H]1CN([C@@H](C)CO)C(=O)c2cc(/C=C/c3ccccc3)cnc2O[C@@H]1CN(C)Cc1ccc2c(c1)OCO2,n,104,n,n,103,n,n,104
N#Cc1cccc(-c2ccc3c(c2)[C@H]2[C@H](CCN2S(=O)(=O)c2cccc(F)c2)[C@@H](CO)N3)c1,n,u,x,n,106,n,46,51
C[C@@H]1CCCCO[C@H](CN(C)C(=O)Nc2ccc(C(F)(F)F)cc2)[C@H](C)CN([C@H](C)CO)C(=O)c2cc(NC(=O)c3ccncc3)ccc2O1,n,103.4,x,n,113.5,n,n,42.0
